Source: ChEMBL document CHEMBL1800056, “Discovery of 2-(6-{[(6-fluoroquinolin-2-yl)methyl]amino}bicyclo[3.1.0]hex-3-yl)-N-hydroxypyrimidine-5-carboxamide (CHR-3996), a class I selective orally active histone deacetylase inhibitor” (J Med Chem, 2010)
Active and inactive are the calls of the source. The rule behind the calls is not given here.

How the values were obtained:
Histone deacetylase 5 = Histone deacetylase 5 (Homo sapiens, UniProt Q9UQL6); experiment: Inhibition of human recombinant HDAC5 using fluor de Lys as substrate by fluorometric analysis
Cytochrome P450 2C19 [1] = target: T1, Cytochrome P450 2C19 (Homo sapiens, UniProt P33261); experiment: Inhibition of CYP2C19; type: ADME
T1 sequence (P33261 whole entry): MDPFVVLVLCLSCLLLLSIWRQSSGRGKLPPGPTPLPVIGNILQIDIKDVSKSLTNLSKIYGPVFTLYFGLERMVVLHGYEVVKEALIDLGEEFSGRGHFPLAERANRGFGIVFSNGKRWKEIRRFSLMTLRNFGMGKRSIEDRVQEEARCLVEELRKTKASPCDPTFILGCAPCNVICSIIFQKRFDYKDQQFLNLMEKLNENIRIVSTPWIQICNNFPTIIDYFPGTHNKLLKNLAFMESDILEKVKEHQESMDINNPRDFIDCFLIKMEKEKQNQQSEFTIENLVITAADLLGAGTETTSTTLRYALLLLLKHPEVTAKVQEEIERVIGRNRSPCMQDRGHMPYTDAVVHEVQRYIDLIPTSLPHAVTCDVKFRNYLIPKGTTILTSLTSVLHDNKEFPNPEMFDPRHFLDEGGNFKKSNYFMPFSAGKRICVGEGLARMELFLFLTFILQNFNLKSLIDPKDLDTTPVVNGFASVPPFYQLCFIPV

HCT-116 [2] = experiment: Induction of apoptosis in human HCT116 cells assessed as PARP cleavage after 30 hrs by Western blot analysis; type: functional, cell-based
Outline: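 HCT116 cells seeded at 2 × 10⁴ cells/mL and treated 24 h later for 30 h. RIPA lysates run at 10 μg/lane on 4-12% gels. Blotted with antibodies to PARP and cleaved PARP (1:1000); GAPDH as loading control; ECL detection.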

MIA PaCa-2 = experiment: Antiproliferative activity against human MIAPaCa2 cells after 72 hrs by WST-1 assay; type: functional; conditions: Homo sapiens, MIA PaCa-2, 72 h
Outline: (§1)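 Cells seeded at (1-5) × 10³/well in serum-containing medium for 24 h at 37 °C, 5% CO₂. Inhibitor added at 0.6-10000 nM for 72 h, with WST-1 pulse over the final 4 h. Formazan read at 450 nm (reference 650 nm). Expressed as % inhibition of vehicle response; GI50 is the concentration inhibiting 50% of vehicle response; n = 6 replicates.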

HCT-116 [3] = experiment: Cell cycle arrest in human HCT116 cells assessed as accumulation at sub-G1 phase at 300 nM after 15 hrs by propidium iodide staining based flow cytometric analysis; type: functional
Histone deacetylase 3 = Histone deacetylase 3 (Homo sapiens, UniProt O15379); experiment: Inhibition of human recombinant HDAC3 using fluor de Lys as substrate by fluorometric analysis
Chain of Histone deacetylase 3 (O15379 whole entry): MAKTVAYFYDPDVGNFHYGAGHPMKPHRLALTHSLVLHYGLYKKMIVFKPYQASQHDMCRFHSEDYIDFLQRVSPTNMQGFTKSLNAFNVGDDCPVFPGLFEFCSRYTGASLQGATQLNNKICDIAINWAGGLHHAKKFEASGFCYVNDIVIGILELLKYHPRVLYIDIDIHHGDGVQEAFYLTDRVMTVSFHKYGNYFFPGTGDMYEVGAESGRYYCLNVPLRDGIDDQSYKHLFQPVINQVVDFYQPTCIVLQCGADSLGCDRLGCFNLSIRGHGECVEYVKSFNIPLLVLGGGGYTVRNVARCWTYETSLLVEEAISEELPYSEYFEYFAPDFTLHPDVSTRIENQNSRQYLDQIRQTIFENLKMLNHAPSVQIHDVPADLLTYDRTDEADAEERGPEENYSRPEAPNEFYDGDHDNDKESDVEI

HCT-116 [4] = experiment: Cell cycle arrest in human HCT116 cells assessed as accumulation at S phase at 300 nM after 15 hrs by propidium iodide staining based flow cytometric analysis; type: functional
Spleen = experiment: Ratio of AUC (0 to t) in spleen to plasma of CD1 mouse at 3 mg/kg, po; conditions: in vivo
MG-63 = experiment: Antiproliferative activity against human MG63 cells after 72 hrs by WST-1 assay; type: functional; conditions: Homo sapiens, MG-63, 72 h; outline: as §1
A549 = experiment: Antiproliferative activity against human A549 cells after 72 hrs by WST-1 assay; type: functional; conditions: Homo sapiens, A549, 72 h; outline: as §1
COR-L23 [5] = experiment: Antiproliferative activity against doxorubicin-resistant human COR-L23 cells after 72 hrs by WST-1 assay; type: functional; conditions: Homo sapiens, COR-L23, 72 h; outline: as §1
PC-3 = experiment: Antiproliferative activity against human PC3 cells after 72 hrs by WST-1 assay; type: functional; conditions: PC-3, 72 h; outline: as §1
Cytochrome P450 2D6 [6] = target: T2, Cytochrome P450 2D6 (Homo sapiens, UniProt P10635); experiment: Inhibition of CYP2D6; type: ADME
T2 sequence (P10635 whole entry): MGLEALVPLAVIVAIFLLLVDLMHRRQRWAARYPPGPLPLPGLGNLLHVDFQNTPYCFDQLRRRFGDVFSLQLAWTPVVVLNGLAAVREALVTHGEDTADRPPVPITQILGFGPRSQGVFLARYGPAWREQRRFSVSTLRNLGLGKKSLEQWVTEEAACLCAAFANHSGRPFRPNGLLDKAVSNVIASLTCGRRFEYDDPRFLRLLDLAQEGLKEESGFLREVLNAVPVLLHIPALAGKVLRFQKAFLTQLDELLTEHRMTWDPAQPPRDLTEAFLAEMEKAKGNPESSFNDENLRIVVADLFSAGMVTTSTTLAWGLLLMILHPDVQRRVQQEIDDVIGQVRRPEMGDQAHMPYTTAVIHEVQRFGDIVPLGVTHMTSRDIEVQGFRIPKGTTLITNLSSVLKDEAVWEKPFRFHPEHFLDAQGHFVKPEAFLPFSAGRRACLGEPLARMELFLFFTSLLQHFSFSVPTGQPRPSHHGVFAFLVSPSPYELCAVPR

MOLT-4 = experiment: Antiproliferative activity against human MOLT4 cells after 72 hrs by WST-1 assay; type: functional; conditions: Homo sapiens, MOLT-4, 72 h; outline: as §1
Histone deacetylase = experiment: Inhibition of HDAC in human HeLa cells nuclear extract using fluor de Lys as substrate preincubated for 5 mins by fluorometric analysis; type: cell-based
[7] = Clearance in dog at 1 mg/kg, iv; type: ADME, organism-based, Canis lupus familiaris; parameters: dose 1 mg/kg, route intravenous; conditions: in vivo
Outline: (§2)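 Dog single dose: iv 1 mg/kg in 5% DMSO-HPβC (11.25% w/v); po 10 mg/kg in 5% DMSO-saline. AUC0-t in ng h/mL, clearance in (mL/min)/kg, t1/2 in h, F in %.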

[8] = target: Protein deacetylase HDAC6 (Homo sapiens, UniProt Q9UBN7); experiment: Inhibition of human recombinant HDAC6 using fluor de Lys as substrate by fluorometric analysis
Chain of Protein deacetylase HDAC6 (Q9UBN7 whole entry): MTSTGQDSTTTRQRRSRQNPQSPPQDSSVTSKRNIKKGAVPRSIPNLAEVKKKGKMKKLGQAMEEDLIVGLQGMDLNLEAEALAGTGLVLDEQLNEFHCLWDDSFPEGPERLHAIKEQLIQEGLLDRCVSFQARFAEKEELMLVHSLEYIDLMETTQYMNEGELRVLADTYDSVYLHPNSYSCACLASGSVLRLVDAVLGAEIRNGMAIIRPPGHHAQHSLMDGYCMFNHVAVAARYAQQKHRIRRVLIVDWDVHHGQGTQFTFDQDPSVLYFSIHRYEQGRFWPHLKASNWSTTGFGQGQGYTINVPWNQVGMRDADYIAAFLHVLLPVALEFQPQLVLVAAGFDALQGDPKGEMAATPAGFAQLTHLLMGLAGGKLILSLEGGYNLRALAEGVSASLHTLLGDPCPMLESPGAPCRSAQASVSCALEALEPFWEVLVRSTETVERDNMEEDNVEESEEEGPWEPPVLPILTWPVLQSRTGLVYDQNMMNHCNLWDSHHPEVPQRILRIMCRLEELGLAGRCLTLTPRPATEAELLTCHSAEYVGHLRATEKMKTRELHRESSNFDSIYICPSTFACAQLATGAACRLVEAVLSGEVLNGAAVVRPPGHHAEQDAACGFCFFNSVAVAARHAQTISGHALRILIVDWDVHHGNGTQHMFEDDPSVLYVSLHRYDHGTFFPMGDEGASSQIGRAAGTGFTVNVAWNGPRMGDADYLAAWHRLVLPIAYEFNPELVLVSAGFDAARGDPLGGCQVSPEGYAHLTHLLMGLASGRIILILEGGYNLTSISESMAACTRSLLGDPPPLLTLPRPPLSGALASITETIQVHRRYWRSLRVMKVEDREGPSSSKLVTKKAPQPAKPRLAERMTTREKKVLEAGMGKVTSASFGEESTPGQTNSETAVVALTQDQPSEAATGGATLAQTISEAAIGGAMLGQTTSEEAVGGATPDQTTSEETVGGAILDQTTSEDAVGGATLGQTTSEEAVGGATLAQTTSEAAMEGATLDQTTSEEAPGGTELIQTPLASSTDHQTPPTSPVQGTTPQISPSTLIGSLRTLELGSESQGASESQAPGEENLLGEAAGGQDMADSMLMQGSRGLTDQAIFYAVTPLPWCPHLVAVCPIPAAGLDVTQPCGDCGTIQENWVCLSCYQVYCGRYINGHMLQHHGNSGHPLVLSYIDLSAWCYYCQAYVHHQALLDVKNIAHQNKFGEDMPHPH

Histone deacetylase 2 = Histone deacetylase 2 (Homo sapiens, UniProt Q92769); experiment: Inhibition of human recombinant HDAC2 using fluor de Lys as substrate by fluorometric analysis
Chain of Histone deacetylase 2 (Q92769 whole entry): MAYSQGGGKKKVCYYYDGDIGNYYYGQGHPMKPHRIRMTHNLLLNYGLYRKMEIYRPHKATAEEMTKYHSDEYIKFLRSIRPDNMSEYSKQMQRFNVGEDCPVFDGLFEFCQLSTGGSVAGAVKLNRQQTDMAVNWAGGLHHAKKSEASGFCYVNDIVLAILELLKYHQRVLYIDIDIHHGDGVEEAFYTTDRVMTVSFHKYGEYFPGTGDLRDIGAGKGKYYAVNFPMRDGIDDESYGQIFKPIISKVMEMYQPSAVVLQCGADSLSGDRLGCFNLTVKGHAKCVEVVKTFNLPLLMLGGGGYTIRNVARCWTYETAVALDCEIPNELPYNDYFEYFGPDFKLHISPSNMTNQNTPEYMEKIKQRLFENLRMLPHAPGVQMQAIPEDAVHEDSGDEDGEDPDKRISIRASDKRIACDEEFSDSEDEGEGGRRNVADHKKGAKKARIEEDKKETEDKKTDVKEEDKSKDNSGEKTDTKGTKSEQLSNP

HCT-116 [9] = experiment: Cell cycle arrest in human HCT116 cells assessed as accumulation at G1 phase at 300 nM after 15 hrs by propidium iodide staining based flow cytometric analysis; type: functional
DU-145 = experiment: Antiproliferative activity against human DU145 cells after 72 hrs by WST-1 assay; type: functional; conditions: DU-145, 72 h
Outline: (§3)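 Cells seeded at (1-5) × 10³/well in serum-containing medium for 24 h at 37 °C, 5% CO₂. Inhibitor added at 0.6-10000 nM for 72 h, with WST-1 pulse over the final 4 h. Formazan read at 450 nm (reference 650 nm).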

A2780 = experiment: Antiproliferative activity against human A2780 cells after 72 hrs by WST-1 assay; type: functional; conditions: Homo sapiens, A2780, 72 h; outline: as §1
COR-L23 [10] = experiment: Antiproliferative activity against human COR-L23 cells after 72 hrs by WST-1 assay; type: functional; conditions: Homo sapiens, COR-L23, 72 h; outline: as §1
[11] = Clearance in mouse liver microsomes assessed as compound remaining after 30 mins; type: ADME, Microsome; conditions: read-out: Activity
[12] = Ratio of GI50 for human HCT116 cells to IC50 for HDAC in human HeLa cell nuclear extracts
Outline: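 Cell/enzyme ratio = HCT116 GI50 divided by HDAC IC50. Enzyme: HeLa nuclear extract (10 μg protein), 5 min preincubation, then Fluor de Lys substrate 62.5 μM, 15 min at room temperature. Stopped with developer containing trichostatin A; fluorescence ex 355/em 455 nm; eight concentrations in duplicate. Cells: HCT116, 72 h exposure (0.6-10000 nM), WST-1 read at 450 nm, n = 6.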

[13] = Clearance in human liver microsomes assessed as compound remaining after 30 mins; type: ADME, Microsome; conditions: read-out: Activity
U-937 = experiment: Antiproliferative activity against human U937 cells after 72 hrs by WST-1 assay; type: functional; conditions: Homo sapiens, U-937, 72 h; outline: as §1
HCT-116 [14] = experiment: Cell cycle arrest in human HCT116 cells assessed as accumulation at G2/M phase at 300 nM after 15 hrs by propidium iodide staining based flow cytometric analysis; type: functional
Cytochrome P450 2D6 [15] = target: T2, Cytochrome P450 2D6; experiment: Inhibition of CYP2D6 at < 10 uM; type: ADME
Cytochrome P450 2C19 [16] = target: T1, Cytochrome P450 2C19; experiment: Inhibition of CYP 2C19 at < 10 uM; type: ADME
LoVo = experiment: Antiproliferative activity against human LoVo cells after 72 hrs by WST-1 assay; type: functional; conditions: Homo sapiens, LoVo, 72 h; outline: as §1
Cytochrome P450 3A4 [17] = target: T3, Cytochrome P450 3A4 (Homo sapiens, UniProt P08684); experiment: Inhibition of CYP3A4; type: ADME
T3 sequence (P08684 whole entry): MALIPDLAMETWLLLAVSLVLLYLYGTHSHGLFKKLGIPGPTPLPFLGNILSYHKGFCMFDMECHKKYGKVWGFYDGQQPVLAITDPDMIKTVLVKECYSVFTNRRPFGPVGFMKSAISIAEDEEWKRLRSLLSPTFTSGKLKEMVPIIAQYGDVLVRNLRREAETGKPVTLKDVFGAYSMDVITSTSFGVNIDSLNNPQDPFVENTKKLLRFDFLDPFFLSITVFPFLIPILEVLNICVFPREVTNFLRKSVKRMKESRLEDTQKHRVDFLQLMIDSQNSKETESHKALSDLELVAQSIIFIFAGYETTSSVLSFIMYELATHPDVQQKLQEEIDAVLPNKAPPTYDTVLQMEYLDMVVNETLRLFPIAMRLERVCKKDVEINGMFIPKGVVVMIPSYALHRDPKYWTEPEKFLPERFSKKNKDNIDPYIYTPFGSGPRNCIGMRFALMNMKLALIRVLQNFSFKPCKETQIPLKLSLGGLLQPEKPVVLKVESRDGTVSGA

HCT-116 [18] = experiment: Antiproliferative activity against human HCT116 cells after 72 hrs by WST-1 assay; type: functional; conditions: Homo sapiens, HCT-116, 72 h; outline: as §1
Cytochrome P450 3A4 [19] = target: T3, Cytochrome P450 3A4; experiment: Inhibition of CYP3A4 at < 10 uM; type: ADME
[20] = AUC (0 to t) in dog at 1 mg/kg, iv; type: ADME, organism-based, Canis lupus familiaris; parameters: dose 1 mg/kg, route intravenous; conditions: plasma; outline: as §2
[21] = AUC (0 to t) in dog at 10 mg/kg, po; type: ADME, organism-based, Canis lupus familiaris; parameters: dose 10 mg/kg, route oral; conditions: plasma; outline: as §2
HuT78 = experiment: Antiproliferative activity against human HUT78 cells after 72 hrs by WST-1 assay; type: functional; conditions: HuT78, 72 h; outline: as §3
Histone deacetylase 1 = Histone deacetylase 1 (Homo sapiens, UniProt Q13547); experiment: Inhibition of human recombinant HDAC1 using fluor de Lys as substrate by fluorometric analysis
Chain of Histone deacetylase 1 (Q13547 whole entry): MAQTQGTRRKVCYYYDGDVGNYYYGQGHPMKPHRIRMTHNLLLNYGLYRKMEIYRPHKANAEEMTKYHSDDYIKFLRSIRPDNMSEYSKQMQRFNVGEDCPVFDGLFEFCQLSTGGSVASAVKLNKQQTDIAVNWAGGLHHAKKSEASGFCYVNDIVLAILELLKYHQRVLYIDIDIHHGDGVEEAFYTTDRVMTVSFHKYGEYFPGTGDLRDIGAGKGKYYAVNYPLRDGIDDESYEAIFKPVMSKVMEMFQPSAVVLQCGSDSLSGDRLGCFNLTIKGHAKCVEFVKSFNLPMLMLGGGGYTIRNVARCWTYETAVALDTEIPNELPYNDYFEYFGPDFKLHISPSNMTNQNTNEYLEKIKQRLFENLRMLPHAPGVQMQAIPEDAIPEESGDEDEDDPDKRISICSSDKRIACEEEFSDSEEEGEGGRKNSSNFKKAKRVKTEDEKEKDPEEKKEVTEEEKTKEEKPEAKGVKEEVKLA

Row | IC50 (Histone deacetylase 5) [µM] | IC50 (Cytochrome P450 2C19 [1]) [µM] | GI50 (MIA PaCa-2) [µM] | IC50 (Histone deacetylase 3) [µM] | Ratio (Spleen) | GI50 (A549) [µM] | GI50 (PC-3) [µM] | IC50 (Cytochrome P450 2D6 [6]) [µM] | GI50 (MOLT-4) [µM] | IC50 (Histone deacetylase) [µM] | clearance [7] [L/h/kg] | IC50 [8] [µM] | IC50 (Histone deacetylase 2) [µM] | GI50 (DU-145) [µM] | Compound | Activity (HCT-116 [2]) | Activity (HCT-116 [3]) [%] | Activity (HCT-116 [4]) [%] | GI50 (MG-63) [µM] | GI50 (COR-L23 [5]) [µM] | Activity (HCT-116 [9]) [%] | further results
1 | 0.2 | > 50 | 0.28 | 0.007 | 8.3 | 0.25 | 0.16 | > 50 | 0.031 | 0.008 | 4.2 | 2.1 | 0.004 | 0.048 | O=C(NO)c1cnc(N2C[C@@H]3[C@H](C2)[C@H]3NCc2ccc3cc(F)ccc3n2)nc1 [NANATINOSTAT] | Active | 21 | 10 | 0.75 | 0.56 | 21 | Ki (Histone deacetylase): 0.0048 µM; GI50 (A2780): 0.21 µM; GI50 (COR-L23 [10]): 0.105 µM; remaining at 0.5 h [11]: 31%; Ratio [12]: 9; remaining at 0.5 h [13]: 21%; GI50 (U-937): 0.052 µM; Activity (HCT-116 [14]): 48%; inhibition (INH) (Cytochrome P450 2D6 [15]): Not Active; inhibition (INH) (Cytochrome P450 2C19 [16]): Not Active; GI50 (LoVo): 0.14 µM; IC50 (Cytochrome P450 3A4 [17]): 10 µM; GI50 (HCT-116 [18]): 0.072 µM; inhibition (INH) (Cytochrome P450 3A4 [19]): Not Active; AUC(0-t) [20]: 0.241 µg·h/mL; AUC(0-t) [21]: 0.95 µg·h/mL; GI50 (HuT78): 0.031 µM; IC50 (Histone deacetylase 1): 0.003 µM
2 | 0.5 | 50 | 0.62 | 0.01 | 7.5 | 0.5 | 0.26 | 10 | 0.071 | 0.013 | 3.78 | 3.3 | 0.014 | 0.092 | O=C(NO)c1cnc(N2C[C@@H]3[C@H](C2)[C@H]3NCc2ccc(Cl)cc2)nc1 | Active | 23 | 11 | 1.6 | 1.1 | 33 | GI50 (A2780): 0.41 µM; GI50 (COR-L23 [10]): 0.21 µM; remaining at 0.5 h [11]: 43%; Ratio [12]: 16; remaining at 0.5 h [13]: 38%; GI50 (U-937): 0.12 µM; Activity (HCT-116 [14]): 33%; inhibition (INH) (Cytochrome P450 2D6 [15]): Not Active; inhibition (INH) (Cytochrome P450 2C19 [16]): Not Active; GI50 (LoVo): 0.31 µM; IC50 (Cytochrome P450 3A4 [17]): > 50 µM; GI50 (HCT-116 [18]): 0.21 µM; inhibition (INH) (Cytochrome P450 3A4 [19]): Not Active; AUC(0-t) [20]: 0.265 µg·h/mL; AUC(0-t) [21]: 1.48 µg·h/mL; GI50 (HuT78): 0.06 µM; IC50 (Histone deacetylase 1): 0.006 µM
